Results on 14 compounds are retold here after ChEMBL document CHEMBL3875229, “Potent Antifungal Synergy of Phthalazinone and Isoquinolones with Azoles Against Candida albicans” (ACS Med Chem Lett, 2017).

Experiment [1] is described as follows: Antifungal activity against Candida albicans clinical isolate 2 in presence of fluconazole. The class given is functional. Summed up: (§1)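 Dose-dependent broth microdilution against fluconazole-resistant clinical isolates. Analogue concentration was varied while fluconazole was held fixed at each isolate's own MIC50, measured separately for fluconazole alone. EC50 is given as arithmetic mean ± SD of three independent experiments.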

Experiment [2] concerns Candida albicans. Put plainly: Antifungal activity against Candida albicans HLY4123 after 16 hrs in presence of 0.05 ug/ml of fluconazole by ten fold serial dilution method. The class given is functional. The conditions noted are these: HLY4123, 16 h.
The nature of experiment [3]: Antifungal activity against Candida albicans clinical isolate 8 in presence of fluconazole. It counts as functional. The method in brief:
as §1

In experiment [4] the test system is Candida albicans. Put plainly: microbe, parasite or virus in culture. Conditions: HLY4123, 16 h.
Experiment [5] can be described thus: Antifungal activity against Candida albicans clinical isolate 45 after 16 hrs in presence of 0.5 ug/ml of isavuconazole by broth microdilution assay. It counts as functional.
The nature of experiment [6]: Antifungal activity against fluconazole-resistant Candida albicans clinical isolate 17 after 16 hrs in presence of 12 ug/ml fluconazole by broth microdilution assay. The class given is functional.
Experiment [7] in a line: Antifungal activity against fluconazole-resistant Candida albicans clinical isolate 26 after 16 hrs in presence of 32 ug/ml fluconazole by broth microdilution assay. The class given is functional.
Experiment [8] can be described thus: Antifungal activity against fluconazole-resistant Candida albicans clinical isolate 33 after 16 hrs in presence of 64 ug/ml fluconazole by broth microdilution assay. It counts as functional.
Experiment [9] can be described thus: Antifungal activity against fluconazole-resistant Candida albicans clinical isolate 36 after 16 hrs in presence of 64 ug/ml fluconazole by broth microdilution assay. It counts as functional.
Experiment [10] is described as follows: Antifungal activity against fluconazole-resistant Candida albicans clinical isolate 45 after 16 hrs in presence of 96 ug/ml fluconazole by broth microdilution assay. The class given is functional.
Experiment [11] relates to Candida albicans. Briefly: Antifungal activity against Candida albicans HLY4123 after 16 hrs in presence of 0.001 ug/ml of isavuconazole by ten fold serial dilution method. The conditions noted are these: HLY4123, 16 h. It counts as functional.
Experiment [12] relates to Candida albicans. Briefly: Antifungal activity against Candida albicans HLY4123 at 0.015 nM to […] after 16 hrs in presence of […] of fluconazole by checkerboard assay. It counts as functional. Summed up:
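Analogue and fluconazole were combined in a checkerboard format against C. albicans HLY4123. Fractional inhibitory concentration indices were calculated, with 0.5 taken as the upper limit for pharmacological synergy.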

As for `COc1ccc(-n2nc(C(=O)NCC(=O)NCCC3=CCCCC3)c3ccccc3c2=O)c(OC)c1`, the EC50 in experiment [1] turned out to be 470 nM; in the experiment on Candida albicans [2] it was 49 nM; in [3], 220 nM; in the experiment with Candida albicans [4], 15 nM.
As for `COc1cc(Br)ccc1-n1cc(C(=O)NCC(=O)NCCC2=CCCCC2)c2ccc(C#CCCCO)cc2c1=O`, in the experiment with Candida albicans [4], the EC50 was more than 100000 nM.
With `Cc1c(Cl)ccc2c1NC(=O)[C@@]21[C@H]2C(=O)N(c3ccccc3)C(=O)[C@H]2[C@H]2CN(C(=O)OCc3ccccc3)CCN21`, the EC50 in the experiment on Candida albicans [4] amounted to 0.3 nM.
Same read-out and setting: the figure for `COc1cc(Br)ccc1-n1cc(C(=O)NCC(=O)NCCC2=CCCCC2)c2occc2c1=O` is more than 10000 nM; for `COc1cc(Br)ccc1-n1cc(C(=O)N[C@@H](CCCCNC(=O)OCc2ccccc2Cl)C(=O)NCCC2=CCCCC2)c2ccccc2c1=O` it is 23 nM.
For the compound `COc1cc(Br)ccc1-n1cc(C(=O)NCC(=O)NCCC2=CCCCC2)c2ccccc2c1=O`, the EC50 in the experiment on Candida albicans [2] came to 24 nM; in experiment [5] it was 110 nM; in experiment [6], 74 nM; in experiment [7] it was 11 nM; in [8], 371 nM; in experiment [9] it was 32 nM. Further, the EC50 was determined as 170 nM in [10], 6 nM in the experiment with Candida albicans [11] and 3 nM in the experiment with Candida albicans [4]. Further, the “fractional inhibitory concentration index (FICI)” value with Candida albicans [12] is recorded as less than 0.17.
In the case of `COc1cc(Br)ccc1-n1nc(C(=O)NCC(=O)NCCC2=CCCCC2)c2ccccc2c1=O`, the 50% effective concentration (EC50) in the experiment on Candida albicans [2] was determined as 7 nM; in experiment [5], 13 nM; in experiment [6], 39 nM; in [7] it was 17 nM; in experiment [8] it was 72 nM; in [9], 20 nM. Also, the EC50 is 65 nM in [10], 4 nM in the experiment on Candida albicans [11] and 1 nM in the experiment on Candida albicans [4]. For the same compound, the “fractional inhibitory concentration index (FICI)” value with Candida albicans [12] is recorded as less than 0.12.
In turn, `COc1cc(Br)ccc1-n1cc(C(=O)NCC(=O)NCCC2=CCCCC2)c2ccc(Br)cc2c1=O` had a concentration for a half-maximal effect (EC50) in the experiment on Candida albicans [4] of 3 nM.
With `COc1ccc(-n2cc(C(=O)NCC(=O)NCCC3=CCCCC3)c3ccccc3c2=O)c(OC)c1`, the EC50 with Candida albicans [4] stood at 33 nM.
On the same count and under the same terms, the figure for `COc1cc(Br)ccc1-n1cc(C(=O)NCC(=O)NCCC2=CCCCC2)c2sccc2c1=O` is 230 nM; for `COc1cc(Br)ccc1-n1cc(C(=O)NCCc2ccccc2)c2ccccc2c1=O` it is 220 nM.
In the experiment on Candida albicans [4], `COc1cc(C)ccc1-n1cc(C(=O)NCC(=O)NCCC2=CCCCC2)c2ccccc2c1=O` had an EC50 of 65 nM.
The same measure, in the same setting: the figure for `COc1cc(Br)ccc1-n1cc(C(=O)NCC(=O)NCCc2ccccc2)c2ccccc2c1=O` is 20 nM.
Still for that read-out and setting: the figure for `COc1cc(C#CCCCO)ccc1-n1cc(C(=O)NCC(=O)NCCC2=CCCCC2)c2ccccc2c1=O` is more than 100000 nM.
